Data published in ChEMBL document CHEMBL1140051, “Discovery of novel Cdc25 phosphatase inhibitors with micromolar activity based on the structure-based virtual screening” (J Med Chem, 2008).

Columns and labels:
[1] = target: T1, M-phase inducer phosphatase 2 (Homo sapiens, UniProt P30305); assay: Inhibition of Cdc25B (378-566) expressed in Escherichia coli
T1 sequence (P30305 whole entry): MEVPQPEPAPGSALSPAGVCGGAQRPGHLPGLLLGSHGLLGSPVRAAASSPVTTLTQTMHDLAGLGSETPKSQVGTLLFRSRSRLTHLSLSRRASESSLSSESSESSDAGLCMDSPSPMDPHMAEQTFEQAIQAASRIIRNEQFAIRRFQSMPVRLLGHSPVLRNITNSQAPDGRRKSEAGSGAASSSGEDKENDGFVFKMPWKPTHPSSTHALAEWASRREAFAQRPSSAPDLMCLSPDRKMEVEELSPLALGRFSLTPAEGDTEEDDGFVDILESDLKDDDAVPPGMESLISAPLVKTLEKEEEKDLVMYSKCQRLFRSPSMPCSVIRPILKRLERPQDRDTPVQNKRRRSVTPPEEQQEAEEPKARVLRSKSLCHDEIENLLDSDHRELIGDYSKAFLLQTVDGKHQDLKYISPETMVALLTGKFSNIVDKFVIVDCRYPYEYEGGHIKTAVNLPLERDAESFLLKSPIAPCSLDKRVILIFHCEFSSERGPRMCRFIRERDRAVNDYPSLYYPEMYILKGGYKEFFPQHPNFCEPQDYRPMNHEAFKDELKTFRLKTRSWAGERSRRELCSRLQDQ

[2] = target: T2, M-phase inducer phosphatase 1 (Homo sapiens) (UniProt P30304); assay: Inhibition of Cdc25A (336-523) expressed in Escherichia coli at 50 uM
T2 sequence (whole entry): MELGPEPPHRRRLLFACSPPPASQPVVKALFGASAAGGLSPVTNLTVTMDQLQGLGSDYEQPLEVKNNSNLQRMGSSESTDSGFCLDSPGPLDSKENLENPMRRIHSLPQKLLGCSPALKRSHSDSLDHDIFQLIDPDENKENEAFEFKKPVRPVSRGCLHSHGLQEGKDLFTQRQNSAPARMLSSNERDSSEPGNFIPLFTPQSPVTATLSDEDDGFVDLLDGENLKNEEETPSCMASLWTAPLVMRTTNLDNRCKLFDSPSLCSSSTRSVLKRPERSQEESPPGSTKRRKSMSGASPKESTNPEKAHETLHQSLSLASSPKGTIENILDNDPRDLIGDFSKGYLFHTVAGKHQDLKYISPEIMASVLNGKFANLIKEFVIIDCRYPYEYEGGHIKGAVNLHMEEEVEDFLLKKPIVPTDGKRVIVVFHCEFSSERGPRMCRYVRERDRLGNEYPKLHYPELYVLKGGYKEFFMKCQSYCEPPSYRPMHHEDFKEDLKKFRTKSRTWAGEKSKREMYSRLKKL

[3] = target: T3, M-phase inducer phosphatase 1 (Homo sapiens, UniProt P30304); assay: Inhibition of Cdc25A (336-523) expressed in Escherichia coli
T3 sequence (P30304 whole entry): T2 sequence (whole entry)
Procedure, shortened: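 Inhibitor added in DMSO. 20 min at room temperature, stopped with 1 mM orthovanadate (final). IC50 determined at least three times and averaged.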

[4] = target: T3, M-phase inducer phosphatase 1; assay: Binding affinity to Cdc25A (336-523) expressed in Escherichia coli by steady-state kinetic assay
[5] = target: T4, M-phase inducer phosphatase 2 (Homo sapiens) (UniProt P30305); assay: Inhibition of Cdc25B (378-566) expressed in Escherichia coli at 50 uM
T4 sequence (whole entry): T1 sequence (P30305 whole entry)

[6] = Inhibition of Cdc25A R501A mutant
[7] = Inhibition of Cdc25B R544A mutant
[8] = Inhibition of Cdc25B R544K mutant
[9] = Inhibition of Cdc25A R501K mutant

N#CC1=C(S)N(c2ccccc2)C(/C=C/c2ccc(-c3ccc(Cl)cc3)o2)NC1=O (configuration not stated)
IC50 [1]: 12.6 µM | inhibition [2]: > 70% | IC50 [3]: 3.31 µM | Ki [4]: 29.2 µM | inhibition [5]: > 70%

Cc1ccc(/N=C2N=C(O)/C(=C/C=C/c3ccco3)S\2)cc1C
IC50 [1]: 5.44 µM | IC50 [3]: 4.27 µM | Ki [4]: 21.4 µM

COc1ccc(-n2nnc(SCC(=O)c3ccc(O)c(O)c3)n2)cc1
IC50 [6]: 12.1 µM | IC50 [1]: 14.2 µM | inhibition [2]: > 70% | IC50 [7]: 16 µM | IC50 [3]: 4.07 µM | IC50 [8]: 17.4 µM | Ki [4]: 20.4 µM | inhibition [5]: > 70% | IC50 [9]: 6.09 µM

C=CCn1c(SCC(=O)c2ccc(O)c(O)c2)nnc1-c1cccc(Cl)c1
IC50 [1]: 4.67 µM | inhibition [2]: > 70% | IC50 [3]: 3.28 µM | inhibition [5]: > 70%

CC1=C(SCCO)C(=O)c2ccccc2C1=O
IC50 [1]: 23.6 µM | IC50 [3]: 4.56 µM

Cc1ccc(-c2nnc(SCC(=O)c3ccc(O)c(O)c3)n2-c2ccc(Cl)cc2)cc1
inhibition [2]: > 70% | inhibition [5]: > 70%

Cc1ccc(NC2=NC(=O)/C(=C/C=C/c3ccco3)S2)cc1C
inhibition [2]: > 70% | inhibition [5]: > 70%
